Compound activity: PubChem BioAssay, several laboratories
A selection: hits, their analogues and other compounds. The true share with any hit is near 1.8%.
Thrombin inh: thrombin (human) inhibition; P00734; 220,000 tested, 0.26% active; alpha-thrombin, Boc-VPR-AMC fluorogenic substrate cleavage; inhibition, % at 5 µM;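 active = inhibition at or above 40%; inactive = inhibition below 40%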;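 also: 0% = enzyme with no compound and 100% = wells without enzyme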
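System: Human alpha-thrombin protein | Medium: pH 7.5 Tris (50 mM) with NaCl 150 mM, Tween 20 0.05% | Times: Enzyme reaction carried out at room temperature | Detection: AMC fluorescence, 355/460 nm | Evaluation: Percent inhibition scaled between no-compound controls and no-enzyme blanks | Benchmarks: Enzyme without compound as high, wells lacking enzyme as low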
FXIa inh: inhibitors of human coagulation factor XIa. purified FXIa, Boc-Glu-Ala-Arg-AMC fluorogenic substrate. inhibition, % at 5 µM. 220,000 tested, 0.14% active;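 active = inhibition of at least 40%; inactive = inhibition below 40%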;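 also: fluorescence of freed AMC excited at 355 nm; 0% = enzyme without compound and 100% = no enzyme blank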
hK5 inh: kallikrein 5 (human) inhibition | recombinant hK5, fluorogenic AMC substrate cleavage | AID 873 | 210,000 tested, 0.59% active | inhibition, % at 5 µM;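 active = inhibition of 40% or more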;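 also: 0% = enzyme controls without compound and 100% = no-enzyme blanks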
FXIIa inh 1536: blocks human coagulation factor XIIa protease activity | P00748 | purified FXIIa, Boc-QGR-AMC fluorogenic substrate, 2 h | inhibition, % at 5 µM | 220,000 tested, 0.3% active | AID 800; in the data active = inhibition above about 40%;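 also: 0% = enzyme with no compound and 100% = blank without enzyme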
Wee1 degr inh: inhibitors of human Wee1 degradation | 220,000 tested, 1.2% active | reporter increase, % at 5 µM | HeLa Luc-Wee1K328M stability, luciferase luminescence; 100% = proteasome inhibitor MG132 effect | P30291;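 active = activation above the mean of all tested compounds plus 3 SD, set per screening run, cut at about 8.8% in these data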;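 also: cells exposed to compound for 20 h before luminescence read; 0% = DMSO alone and 100% = MG132 at 30 µM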
Target sequence (P30291 whole entry K328M): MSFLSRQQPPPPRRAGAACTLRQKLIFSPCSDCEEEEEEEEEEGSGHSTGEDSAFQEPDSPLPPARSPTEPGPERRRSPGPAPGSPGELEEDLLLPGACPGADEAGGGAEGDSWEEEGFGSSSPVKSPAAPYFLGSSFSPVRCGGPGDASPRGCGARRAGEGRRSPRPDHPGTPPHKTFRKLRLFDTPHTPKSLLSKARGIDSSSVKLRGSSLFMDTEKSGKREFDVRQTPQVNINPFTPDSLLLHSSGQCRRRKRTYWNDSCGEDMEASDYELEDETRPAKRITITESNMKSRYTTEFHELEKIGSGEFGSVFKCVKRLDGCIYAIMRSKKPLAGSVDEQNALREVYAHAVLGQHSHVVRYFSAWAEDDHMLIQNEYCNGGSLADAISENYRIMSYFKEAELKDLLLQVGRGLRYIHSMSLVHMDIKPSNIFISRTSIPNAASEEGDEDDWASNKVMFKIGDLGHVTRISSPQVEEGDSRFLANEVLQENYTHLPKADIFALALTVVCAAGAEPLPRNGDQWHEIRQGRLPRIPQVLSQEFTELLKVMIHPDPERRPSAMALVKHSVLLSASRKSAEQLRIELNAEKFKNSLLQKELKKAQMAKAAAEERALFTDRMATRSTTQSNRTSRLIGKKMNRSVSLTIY
Platelet DG rel: platelet dense granule release activity; human platelet-rich plasma, SFLLRN dense granule ATP release, luminescence; inhibition, %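 (compounds screened at 7.5 µM in platelet-rich plasma)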; 300,000 tested, 0.22% active; AID 1663;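 active = mean replicate score, as percent of positive control, at or above 50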
* = called active by the depositor.

CC1CCCCN1S(=O)(=O)c1ccc2c(c1)CCN2C(=O)C1CCC1 (stereo not drawn) was read as Thrombin inh 1.1, FXIa inh -22.1, hK5 inh 5.6, FXIIa inh 1536 9.5, Wee1 degr inh 8.8* and Platelet DG rel -0.9.
Screening COc1cccc(-c2csc(N3CCN(C(=S)Nc4ccccc4)CC3)n2)c1 returned Thrombin inh 1.9, FXIa inh -4.9, hK5 inh 112.1*, FXIIa inh 1536 -4.2, Wee1 degr inh 3.2 and Platelet DG rel -10.0.
Screening CC(=O)c1ccc(N2CCN(C(=O)/C=C/c3ccc(S(=O)(=O)NCc4ccco4)cc3)CC2)cc1 returned Thrombin inh -8.8, FXIa inh 2.3, hK5 inh -6.2, FXIIa inh 1536 12.0, Wee1 degr inh 10.0* and Platelet DG rel 9.9.
CC(=O)OCCC(NS(=O)(=O)OCC(Cl)(Cl)Cl)c1ccccc1 (stereo not drawn) was read as Platelet DG rel 9.5.
`O=C(CC1S/C(=N/N=C/c2c[nH]c3ccc(OCc4ccccc4)cc23)NC1=O)Nc1ccccc1` (stereo not drawn) gave Thrombin inh 1.4, FXIa inh -1.1, hK5 inh -8.0, FXIIa inh 1536 6.0, Wee1 degr inh 8.9* and Platelet DG rel 0.5.
Screening COC(=O)CNC(=O)CNC(=O)Nc1ccccc1Cl returned Thrombin inh 5.9, FXIa inh -3.0, hK5 inh 40.8*, FXIIa inh 1536 7.5, Wee1 degr inh -2.6 and Platelet DG rel -9.8.
`CCc1cc2cc(C(=O)Nc3ccc(F)cc3)sc2s1` gave Thrombin inh 1.3, FXIa inh 3.8, hK5 inh -1.2, FXIIa inh 1536 12.8, Wee1 degr inh -0.3 and Platelet DG rel 11.3.
COc1cccc(NC(=O)NC2CCCCCCC2)c1 was read as Platelet DG rel -8.1.
Screening CCCn1c(SCC(=O)Nc2cccc(S(=O)(=O)N(C)C)c2)nc2ccccc2c1=O returned Thrombin inh -2.3, FXIa inh 4.1, hK5 inh 3.5, FXIIa inh 1536 7.5, Wee1 degr inh -1.4 and Platelet DG rel 5.3.
O=[N+]([O-])c1cccc(N(CC2CO2)S(=O)(=O)c2ccccc2)c1 (stereo not drawn) was read as Platelet DG rel 13.1.
CN1CCN(C(c2cccs2)c2nnnn2Cc2ccc(F)cc2)CC1 (stereo not drawn) was read as Thrombin inh 2.5, FXIa inh 1.6, hK5 inh 3.8, FXIIa inh 1536 11.7, Wee1 degr inh 2.1 and Platelet DG rel -1.7.
Screening COCc1nnc(NC(=O)c2ccc(S(=O)(=O)N(C)c3ccccc3)cc2)o1 returned Thrombin inh -1.5, FXIa inh 6.6, hK5 inh -6.1, FXIIa inh 1536 12.3, Wee1 degr inh -0.6 and Platelet DG rel 12.5.
For O=C(CSc1nc2cccnc2n1Cc1ccccc1)N1CCCC1 the results were Thrombin inh 19.2, FXIa inh 6.0, hK5 inh 46.0*, FXIIa inh 1536 19.7, Wee1 degr inh -2.1 and Platelet DG rel -3.9.
`CC(=O)c1sc2nsc(SCCN3CCOCC3)c2c1N` gave Thrombin inh -2.4, FXIa inh 6.2, hK5 inh 5.9, FXIIa inh 1536 4.4, Wee1 degr inh 9.0* and Platelet DG rel 15.7.
CN(C)S(=O)(=O)N1CCC(Oc2cccc(C(=O)N3CCCCCCC3)c2)CC1 was read as Platelet DG rel -2.1.
`CCOC(=O)N1CCN(C(=O)c2ccccc2NC(=O)c2ccc(F)cc2)CC1` gave Thrombin inh 27.0, FXIa inh 10.8, hK5 inh 58.1*, FXIIa inh 1536 13.0, Wee1 degr inh -1.9 and Platelet DG rel 13.5.
Screening CN(C)S(=O)(=O)c1cccc(NC(=O)COC(=O)c2cccc(S(=O)(=O)N3CCc4ccccc4C3)c2)c1 returned Thrombin inh -4.8, FXIa inh 7.8, hK5 inh -2.9, FXIIa inh 1536 11.5, Wee1 degr inh 10.6* and Platelet DG rel 23.0.
`Cc1cc(C)cc(NC(=O)CS(=O)(=O)c2cccc3nsnc23)c1` gave Platelet DG rel -16.8.
`C#CCOCCOCCOCCNc1nc(N2CCN(C(=O)[C@H](Cc3ccc(O)cc3)n3cc(CCO)nn3)CC2)nc(N2CCN(C(=O)[C@H](Cc3ccc(O)cc3)n3cc(CCO)nn3)CC2)n1` gave Thrombin inh 1.3, FXIa inh 20.6, hK5 inh 8.5, FXIIa inh 1536 19.9, Wee1 degr inh -2.6 and Platelet DG rel -3.2.
Screening CCCSc1ccc2nc(-c3ccccc3)cn2c1 returned Thrombin inh -2.5, FXIa inh 2.8, hK5 inh -15.5, FXIIa inh 1536 6.9, Wee1 degr inh -2.6 and Platelet DG rel 75.3*.
For CC(C)[C@H](NC(=O)c1ccco1)C(=O)OCC(=O)N1CCc2ccccc21 the results were Thrombin inh 2.1, FXIa inh 3.8, hK5 inh 7.8, FXIIa inh 1536 20.0, Wee1 degr inh 1.3 and Platelet DG rel 0.8.
For COc1cccc(CNS(=O)(=O)c2cc3c(cc2Cl)NC(=O)CO3)c1 the results were Platelet DG rel -0.1.
`CC(C)NC(=O)c1cc2c(s1)CCCC2` gave Thrombin inh 3.2, FXIa inh 3.8, hK5 inh -0.4, FXIIa inh 1536 15.1, Wee1 degr inh 8.9* and Platelet DG rel 0.5.
Screening CCc1ccc(-c2cc(C(=O)NN3CCOCC3)c3ccccc3n2)cc1 returned Thrombin inh -9.9, FXIa inh -8.1, hK5 inh -11.3, FXIIa inh 1536 8.7, Wee1 degr inh 27.6* and Platelet DG rel 1.3.
`COC(=O)c1cccc(NC(=O)CCc2cc(OC)c(OC)c(OC)c2)c1` gave Thrombin inh -14.3, FXIa inh 2.1, hK5 inh -19.7, FXIIa inh 1536 5.6, Wee1 degr inh 1.7 and Platelet DG rel -7.3.
Screening O=C(NC1=NCCS1)C12CC3CC(CC(C3)C1)C2 returned Thrombin inh 0.1, FXIa inh -0.3, hK5 inh -1.7, FXIIa inh 1536 7.5, Wee1 degr inh -2.0 and Platelet DG rel -1.3.
For COc1ccc(CCNC(=O)CSc2nnc(Cc3cccn3C)n2C)cc1OC the results were Thrombin inh 0.6, FXIa inh -2.7, hK5 inh 0.7, FXIIa inh 1536 8.2, Wee1 degr inh -0.8 and Platelet DG rel 0.9.
For O=C1CC(N2CCN(C3CCc4ccccc4C3)CC2)C(=O)N1c1ccccc1 (stereo not drawn) the results were Wee1 degr inh -0.3 and Platelet DG rel -21.8.
CC(=O)Nc1ccc(C(=O)Nc2ccc3c(c2)OCO3)cc1 was read as Thrombin inh 19.5, FXIa inh 7.9, hK5 inh 41.4*, FXIIa inh 1536 30.7, Wee1 degr inh -0.2 and Platelet DG rel -1.1.
COc1ccccc1C(=O)N1CCN(Cc2cccnc2)CC1 was read as Platelet DG rel 8.9.
